Test results taken from ChEMBL document CHEMBL3286392, “Iron chelators in photodynamic therapy revisited: synergistic effect by novel highly active thiosemicarbazones” (ACS Med Chem Lett, 2014).
Activity calls are given as the source filed them. No cut-off for these calls is given here.

Assays:
HCT-116 [1] = assay: Dark cytotoxicity against human HCT116 cells expressing wild type p53 after 96 hrs by MTT assay; assay type: cell-based; settings: HCT-116, 96 h
HCT-116 [2] = assay: Photocytotoxicity against human HCT116 cells expressing wild type p53 assessed as combination index incubated for 24 hrs followed by light irradiation measured after 24 hrs by MTS assay in presence of ALA; assay type: functional
Summary of the method: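 HCT 116+/+ cells were treated with TSC at a range of concentrations plus ALA held at 1 mM. PpIX was irradiated at varied light doses, with doses increased in constant ratio. CI was calculated by the Chou–Talalay method as the summed doses in the combination divided by the dose of each therapy alone giving the same cytotoxic effect.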

HCT-116 [3] = assay: Photocytotoxicity against human HCT116 cells expressing wild type p53 incubated for 24 hrs followed by light irradiation measured after 24 hrs by MTS assay in presence of ALA and FeCl3; assay type: functional, cell-based
HCT-116 [4] = assay: Induction of ROS generation in human HCT116 cells expressing wild type p53 at 4 uM after 24 hrs by spectrophotometry; assay type: functional, cell-based
HCT-116 [5] = assay: Dark cytotoxicity against p53-deficient human HCT116 cells after 96 hrs by MTT assay; assay type: cell-based; settings: HCT-116, 96 h
Raji = assay: Dark cytotoxicity against human Raji cells after 72 hrs by MTT assay; assay type: cell-based
HeLa = assay: Dark cytotoxicity against human HeLa cells after 72 hrs by MTT assay; assay type: cell-based
NHDF = assay: Dark cytotoxicity against human NHDF cells after 72 hrs by MTT assay; assay type: cell-based
[6] = Ratio of IC50 for p53-deficient human HCT116 cells to IC50 for human Raji cells; assay type: cell-based; settings: hct-116
HCT-116 [7] = assay: Cytotoxicity against human HCT116 cells expressing wild type p53 assessed as cell death at 50 uM; assay type: cell-based; settings: hct-116, 50 µM
HCT-116 [8] = assay: Induction of ROS generation in human HCT116 cells expressing wild type p53 at 1.6 nM after 24 hrs by spectrophotometry; assay type: functional, cell-based
[9] = Ratio of IC50 for human HCT116 cells expressing wild type p53 to IC50 for human NHDF cells; assay type: cell-based, HCT-116; settings: HCT116 cells expressing wild type p53 and NHDF cells, read-out: Ratio IC50
HCT-116 [10] = assay: Induction of ROS generation in human HCT116 cells expressing wild type p53 at 8 nM after 24 hrs by spectrophotometry; assay type: functional, cell-based
HCT-116 [11] = assay: Induction of 5-aminolevulinic acid-induced cellular PpIX formation in human HCT116 cells expressing wild type p53 at 50 uM by fluorescence plate reader analysis; assay type: functional, cell-based

SMILES	IC50 (HCT-116 [1]) [nM]	CI (HCT-116 [2])	Activity (HCT-116 [3])	Activity (HCT-116 [4])	IC50 (HCT-116 [5]) [nM]	IC50 (Raji) [nM]	IC50 (HeLa) [nM]	IC50 (NHDF) [nM]	Ratio IC50 [6]	Activity (HCT-116 [7])	Activity (HCT-116 [8])	selectivity ratio [9]	Activity (HCT-116 [10])	Activity (HCT-116 [11])
NC(=S)N/N=C/c1ncccc1N [TRIAPINE]	1230	0.85	Active	Active	–	–	–	–	–	–	–	–	–	–
S=C(NN=C(c1ccccn1)c1ccccn1)N1CCN(c2ccccc2)CC1	0.81	0.47	Active	–	0.76	0.32	570	1.73	2.4	Toxic	Active	–	–	–
Oc1cccc2ccc(/C=N/NC(=S)N3CCOCC3)nc12	3.84	0.08	Active	–	16.8	21.2	176	> 10000	–	Toxic	–	2770	Active	–
CCN1CCN(C(=S)N/N=C/c2ccccc2O)CC1	> 20000	0.95	Active	–	> 20000	> 10000	> 20000	> 20000	–	–	–	–	–	inactive
CC(=O)N(O)CCCCCNC(=O)CCC(=O)N(O)CCCCCNC(=O)CCC(=O)N(O)CCCCCN [DEFEROXAMINE]	> 200000	1.01	Active	–	> 200000	–	–	–	–	–	–	–	–	inactive
CN(C)C(=S)N/N=C/c1c(O)ccc2cccnc12	> 20000	6.08	Active	–	> 20000	–	–	> 20000	–	–	–	–	–	inactive
